In publication PMC7161550 (British Journal of Pharmacology, 2020):
Where “and” joins values, the source holds several entries; their conditions need not be identical. Equal values may be shown once. Read-outs that look alike come from different tables or passages of the source.

Tests used:
CYP2A6 = CYP2A6 (Homo sapiens, UniProt P11509); assay: CYP inhibition, pooled human liver microsomes; assay type: in vitro ADME; conditions: 0.33–99.2 μM, co‐ and pre‐incubation
In short: (§1)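 The rate of metabolite formation was measured; testosterone was one CYP3A4 substrate. Controls: solvent vehicle, enzyme-selective inhibitors, mechanism-based inhibitors. Analysis by HPLC with online radio-detection or LC/MS/MS.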

[1] = molecular target: T1, mouse liver fatty acid amide hydrolase (FAAH) (Mus musculus, UniProt O08914); assay: Ex vivo FAAH activity in mouse liver after oral administration; conditions: for ED50 [95% CI] Liver: 8 hr after oral administration
T1 sequence (O08914 1-579): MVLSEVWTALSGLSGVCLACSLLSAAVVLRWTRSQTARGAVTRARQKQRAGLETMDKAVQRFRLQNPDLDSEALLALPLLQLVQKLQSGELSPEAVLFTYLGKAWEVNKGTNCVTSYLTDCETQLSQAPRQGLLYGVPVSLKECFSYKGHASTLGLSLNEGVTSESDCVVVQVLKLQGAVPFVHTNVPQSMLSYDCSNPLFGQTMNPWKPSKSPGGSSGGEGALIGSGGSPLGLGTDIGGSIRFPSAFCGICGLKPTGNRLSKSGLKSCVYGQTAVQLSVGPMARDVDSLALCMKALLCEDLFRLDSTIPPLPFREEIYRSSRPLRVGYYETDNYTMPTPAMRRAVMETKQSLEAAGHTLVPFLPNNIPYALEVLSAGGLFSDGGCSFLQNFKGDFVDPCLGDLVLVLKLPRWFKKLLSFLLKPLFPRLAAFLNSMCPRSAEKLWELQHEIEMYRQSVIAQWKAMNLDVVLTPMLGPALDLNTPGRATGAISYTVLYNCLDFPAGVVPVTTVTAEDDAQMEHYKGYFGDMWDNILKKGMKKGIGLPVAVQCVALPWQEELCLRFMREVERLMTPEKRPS
In short: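 Liver and half-brain were collected into FAAH membrane buffer (3 mM MgCl2, 1 mM EDTA, 50 mM Tris HCl, pH 7.4) and stored at −20°C. Homogenates (15 μg protein brain, 5 μg liver) were pre-incubated 15 min at 37°C. AEA + 3H‑AEA + BSA was added for 10 min (brain) or 7 min (liver), then charcoal. Scintillation counting gave % remaining activity versus controls after blank subtraction.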

OCT2 = OCT2 (Homo sapiens, UniProt O15244); assay: Transporter inhibition, probe substrate accumulation; assay type: in vitro ADME; conditions: MDCKII cells stably transfected with OCT2
In short: (§2)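 Inhibition of probe substrate accumulation in transfected cells: CHO‑K1 for OAT1 and OCT1; HEK293 for OAT3, OATP1B1 and OATP1B3; MDCKII for OCT2, MATE1 and MATE2‑K. Each transporter's activity was confirmed with a positive control substrate or inhibitor.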

CYP2C8 = CYP2C8 (Homo sapiens, UniProt P10632); assay: CYP inhibition, pooled human liver microsomes; assay type: in vitro ADME; conditions: 0.33–99.2 μM, co‐ and pre‐incubation
In short: as §1

human OATP1B1 = human OATP1B1 (Homo sapiens, UniProt Q9Y6L6); assay: Transporter inhibition, probe substrate accumulation; assay type: in vitro ADME; conditions: 0.033–33.3 μM
In short: as §2

[2] = molecular target: T2, rat brain fatty acid amide hydrolase (FAAH) (Rattus norvegicus, UniProt P97612); assay type: biochemical
T2 sequence (P97612 1-579): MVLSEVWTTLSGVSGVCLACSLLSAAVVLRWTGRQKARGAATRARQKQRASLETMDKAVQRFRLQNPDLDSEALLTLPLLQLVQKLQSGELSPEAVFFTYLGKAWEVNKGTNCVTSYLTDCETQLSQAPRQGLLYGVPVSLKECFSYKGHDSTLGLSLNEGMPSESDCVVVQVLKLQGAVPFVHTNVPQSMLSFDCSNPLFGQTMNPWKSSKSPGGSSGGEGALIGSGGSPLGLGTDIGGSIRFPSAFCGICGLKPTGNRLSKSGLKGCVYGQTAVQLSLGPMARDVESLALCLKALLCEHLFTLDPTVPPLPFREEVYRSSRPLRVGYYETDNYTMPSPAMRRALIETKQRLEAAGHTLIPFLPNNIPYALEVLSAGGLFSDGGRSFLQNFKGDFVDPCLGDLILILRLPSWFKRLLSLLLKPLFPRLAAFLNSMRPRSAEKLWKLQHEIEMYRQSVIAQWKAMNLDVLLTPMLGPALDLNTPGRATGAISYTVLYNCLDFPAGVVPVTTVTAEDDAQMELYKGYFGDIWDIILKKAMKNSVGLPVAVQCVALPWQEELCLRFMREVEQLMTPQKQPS
In short: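 Rat brain membranes from Wistar rats, 10 μg protein, in 1 mM EDTA, 10 mM Tris, pH 7.6. Test compound at 1 nM–10 μM, pre-incubated with enzyme 5–60 min, or reaction started with enzyme when not pre-incubated. Substrate 2 μM AEA + 5 nM 3H‑AEA + 0.1% fatty acid-free BSA, 30 min at room temperature with agitation. Charcoal stop; supernatant 3H‑ethanolamine counted. Blank and vehicle controls; IC50 from normalized variable-slope sigmoidal fit.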

[3] = assay type: in vivo; conditions: rat, 10 mg·kg^−1 p.o.
rat brain = assay: Brain histopathology and behaviour in rats dosed 1 to 28 days; assay type: in vivo; conditions: rat, 10, 30 or 100 mg·kg^−1·day^−1 p.o.
CYP2C19 = CYP2C19 (Homo sapiens, UniProt P33261); assay: CYP inhibition, pooled human liver microsomes; assay type: in vitro ADME; conditions: 0.33–99.2 μM, co‐ and pre‐incubation
In short: as §1

[4] = system: brain fatty acid amides (AEA, PEA, OEA); assay: Fatty acid amides; assay type: in vivo; conditions: mouse brain, 8 hr
In short: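 Frozen brains were thawed at 4°C and weighed. Each sample was extracted with chloroform:MeOH (2:1) plus 0.1 M phosphate buffer, pH 5.6. Deuterated internal standards were spiked in: AEA‑d8, PEA‑d4 and OEA‑d2 for the fatty acid amides, and 2‑AG‑d8 for 2‑AG.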

CYP2D6 = CYP2D6 (Homo sapiens, UniProt P10635); assay: CYP inhibition, pooled human liver microsomes; assay type: in vitro ADME
In short: as §1

Sequence of CYP2D6 (P10635 whole entry): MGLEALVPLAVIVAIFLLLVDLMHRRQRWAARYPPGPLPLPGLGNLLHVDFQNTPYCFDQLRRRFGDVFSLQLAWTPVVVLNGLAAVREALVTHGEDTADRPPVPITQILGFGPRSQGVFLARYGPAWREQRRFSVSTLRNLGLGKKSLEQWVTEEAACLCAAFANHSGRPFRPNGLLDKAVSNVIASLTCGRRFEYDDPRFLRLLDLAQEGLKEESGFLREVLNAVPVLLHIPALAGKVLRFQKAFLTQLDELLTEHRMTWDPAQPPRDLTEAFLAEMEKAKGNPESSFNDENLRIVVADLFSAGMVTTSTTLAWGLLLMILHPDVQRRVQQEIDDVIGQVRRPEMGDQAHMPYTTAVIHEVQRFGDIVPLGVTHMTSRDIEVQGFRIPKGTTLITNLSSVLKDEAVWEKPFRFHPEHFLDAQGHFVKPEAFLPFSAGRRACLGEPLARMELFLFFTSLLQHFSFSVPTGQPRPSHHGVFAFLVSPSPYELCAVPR
Sequence of CYP2C8 (P10632 whole entry): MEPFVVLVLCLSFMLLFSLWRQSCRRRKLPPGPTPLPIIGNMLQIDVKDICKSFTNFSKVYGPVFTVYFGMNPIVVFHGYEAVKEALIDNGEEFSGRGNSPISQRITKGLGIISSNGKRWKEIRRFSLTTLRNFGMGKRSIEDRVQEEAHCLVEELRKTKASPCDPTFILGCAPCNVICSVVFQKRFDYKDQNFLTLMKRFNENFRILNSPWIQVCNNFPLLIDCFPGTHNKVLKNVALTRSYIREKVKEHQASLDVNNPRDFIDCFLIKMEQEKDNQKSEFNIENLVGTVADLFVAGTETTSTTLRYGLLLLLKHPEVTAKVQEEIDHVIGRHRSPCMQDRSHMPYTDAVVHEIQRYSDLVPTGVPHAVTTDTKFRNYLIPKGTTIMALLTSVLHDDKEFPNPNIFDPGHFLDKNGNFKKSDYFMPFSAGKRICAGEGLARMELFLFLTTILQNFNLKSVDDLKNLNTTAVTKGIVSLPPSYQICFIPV
Sequence of OCT2 (O15244 whole entry): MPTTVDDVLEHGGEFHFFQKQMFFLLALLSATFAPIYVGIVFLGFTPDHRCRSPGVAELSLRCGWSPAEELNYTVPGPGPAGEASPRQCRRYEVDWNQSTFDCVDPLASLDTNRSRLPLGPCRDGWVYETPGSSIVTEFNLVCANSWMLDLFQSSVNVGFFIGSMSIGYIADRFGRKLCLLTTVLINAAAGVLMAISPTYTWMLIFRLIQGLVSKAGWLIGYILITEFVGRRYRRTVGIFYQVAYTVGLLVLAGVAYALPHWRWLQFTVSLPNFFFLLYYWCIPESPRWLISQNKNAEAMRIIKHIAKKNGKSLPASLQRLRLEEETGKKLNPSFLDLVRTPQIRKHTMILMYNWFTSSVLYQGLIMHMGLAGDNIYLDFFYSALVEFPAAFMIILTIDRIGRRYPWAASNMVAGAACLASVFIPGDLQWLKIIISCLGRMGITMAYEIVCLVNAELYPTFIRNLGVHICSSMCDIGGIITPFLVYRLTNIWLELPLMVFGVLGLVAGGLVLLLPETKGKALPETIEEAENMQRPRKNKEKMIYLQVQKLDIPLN
Sequence of CYP2C19 (P33261 whole entry): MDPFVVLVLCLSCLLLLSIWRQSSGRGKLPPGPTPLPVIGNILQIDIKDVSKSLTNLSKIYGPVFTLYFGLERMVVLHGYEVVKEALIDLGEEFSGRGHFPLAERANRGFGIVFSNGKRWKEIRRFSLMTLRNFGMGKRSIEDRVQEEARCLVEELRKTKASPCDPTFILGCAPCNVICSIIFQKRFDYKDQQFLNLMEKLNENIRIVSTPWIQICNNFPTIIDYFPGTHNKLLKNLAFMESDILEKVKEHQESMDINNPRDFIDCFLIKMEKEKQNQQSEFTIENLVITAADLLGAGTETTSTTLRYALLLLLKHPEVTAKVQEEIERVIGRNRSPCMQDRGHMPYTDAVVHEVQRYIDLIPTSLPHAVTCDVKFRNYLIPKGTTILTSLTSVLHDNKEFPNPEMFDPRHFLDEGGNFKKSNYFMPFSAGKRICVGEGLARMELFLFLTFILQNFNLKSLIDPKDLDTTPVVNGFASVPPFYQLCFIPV
Sequence of CYP2A6 (P11509 whole entry): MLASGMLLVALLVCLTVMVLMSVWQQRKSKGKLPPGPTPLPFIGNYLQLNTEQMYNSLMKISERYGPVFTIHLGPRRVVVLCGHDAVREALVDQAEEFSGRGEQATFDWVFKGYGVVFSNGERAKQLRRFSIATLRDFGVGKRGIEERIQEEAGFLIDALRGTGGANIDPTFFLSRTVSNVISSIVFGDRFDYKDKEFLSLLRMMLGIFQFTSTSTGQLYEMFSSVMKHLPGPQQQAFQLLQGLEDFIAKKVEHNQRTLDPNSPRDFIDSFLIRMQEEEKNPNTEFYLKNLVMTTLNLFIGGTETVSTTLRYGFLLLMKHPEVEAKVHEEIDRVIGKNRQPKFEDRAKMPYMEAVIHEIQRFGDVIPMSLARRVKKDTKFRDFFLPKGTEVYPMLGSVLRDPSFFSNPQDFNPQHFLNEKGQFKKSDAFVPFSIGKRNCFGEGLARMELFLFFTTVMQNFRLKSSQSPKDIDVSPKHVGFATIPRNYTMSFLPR
Sequence of human OATP1B1 (Q9Y6L6 whole entry): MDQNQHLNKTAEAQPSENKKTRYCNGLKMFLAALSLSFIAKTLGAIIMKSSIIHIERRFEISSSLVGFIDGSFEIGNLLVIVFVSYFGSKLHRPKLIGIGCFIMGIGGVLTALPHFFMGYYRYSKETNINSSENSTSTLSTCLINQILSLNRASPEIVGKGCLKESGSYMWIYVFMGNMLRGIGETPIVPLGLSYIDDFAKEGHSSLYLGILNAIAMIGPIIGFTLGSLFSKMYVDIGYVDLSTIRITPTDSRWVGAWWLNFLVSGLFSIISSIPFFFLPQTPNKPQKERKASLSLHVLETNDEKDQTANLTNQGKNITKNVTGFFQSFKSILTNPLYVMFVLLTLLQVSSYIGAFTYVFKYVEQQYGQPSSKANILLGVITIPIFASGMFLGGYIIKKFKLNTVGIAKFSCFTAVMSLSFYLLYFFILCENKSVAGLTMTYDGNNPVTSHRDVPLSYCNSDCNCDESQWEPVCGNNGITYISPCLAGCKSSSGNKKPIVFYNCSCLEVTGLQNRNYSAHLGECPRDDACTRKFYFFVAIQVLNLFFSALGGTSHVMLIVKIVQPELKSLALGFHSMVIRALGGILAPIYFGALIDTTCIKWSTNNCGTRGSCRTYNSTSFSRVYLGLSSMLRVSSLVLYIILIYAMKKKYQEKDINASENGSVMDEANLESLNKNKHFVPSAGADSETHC

CN(C(=O)n1cnc(-c2ccc[n+]([O-])c2)c1)C1CCCCC1 [BIA 10‐2474, 3‐(1‐(cyclohexyl (methyl)carbamoyl)‐1H‐imidazol‐4‐yl)pyridine 1‐oxide]
inhibitory effect on CYP2A6 (CYP2A6): did not exhibit any inhibitory effects
ED50 [95% CI] Liver ([1]; 480 min): 6.2 μg·kg^−1 and 6.2 [4.8, 7.9] μg·kg^−1
inhibition at 0.1 mg/kg ([1]; po, read-out: inhibition of liver FAAH): > 96.5%
inhibition at 10 μg·ml^−1 (OCT2): 25%
inhibitory effect on CYP2C8 (CYP2C8): did not exhibit any inhibitory effects
effect on OATP1B1‐mediated probe substrate accumulation (human OATP1B1): did not influence
IC50 ([2]; IC50 [95% CI], pre‐incubation 0 min): 1130 nM
IC50 ([2]; IC50 [95% CI], pre‐incubation 5 min): 1180 nM
IC50 ([2]; IC50 [95% CI], pre‐incubation 15 min): 626 nM
IC50 ([2]; IC50 [95% CI], pre‐incubation 30 min): 424 nM
IC50 ([2]; IC50 [95% CI], pre‐incubation 45 min): 360 nM
IC50 ([2]; IC50 [95% CI], pre‐incubation 60 min): 398 nM
IC50 ([2]; IC50 values over all pre‐incubation times, rat brain membranes): 360 to 1130 nM
IC50 fold higher than those for JNJ‐42165279 ([2]; rat brain membranes): 2–4 fold
level in all brain sections ([3]; 24 hr after acute and 24, 48 and 72 hr after chronic administration): < 50 ng·g^−1 of tissue
brain levels, acute versus repeated oral administration ([3]; any brain region and time point): no significant differences
brain histopathology (rat brain): no abnormalities
overt behavioural abnormalities during treatment (rat brain): none of the animals used in this study showed any overt behavioural abnormalities
inhibitory effect on CYP2C19 (CYP2C19): did not exhibit any inhibitory effects
AEA ([4]; 0.01 mg·kg^−1 p.o.): 89.5 ± 9.3 % of control
OEA ([4]; 0.01 mg·kg^−1 p.o.): 109.1 ± 8.6 % of control
PEA ([4]; 0.01 mg·kg^−1 p.o.): 107.2 ± 8.8 % of control
AEA ([4]; 0.03 mg·kg^−1 p.o.): 87.0 ± 10.3 % of control
OEA ([4]; 0.03 mg·kg^−1 p.o.): 143.1 ± 30.6 % of control
PEA ([4]; 0.03 mg·kg^−1 p.o.): 178.6 ± 62.7 % of control
AEA ([4]; 0.1 mg·kg^−1 p.o.): 136.8 ± 16.4 % of control
OEA ([4]; 0.1 mg·kg^−1 p.o.): 676.5 ± 89.8 % of control
PEA ([4]; 0.1 mg·kg^−1 p.o.): 1027.6 ± 148.0 % of control
AEA ([4]; 0.3 mg·kg^−1 p.o.): 172.1 ± 29.5 % of control
OEA ([4]; 0.3 mg·kg^−1 p.o.): 804.0 ± 107.6 % of control
PEA ([4]; 0.3 mg·kg^−1 p.o.): 1,223.3 ± 159.6 % of control
inhibition of CYP2D6 (CYP2D6; co‐incubation): minor inhibition
inhibition of CYP2D6 (CYP2D6; pre‐incubation with BIA 10‐2474): no effect

O=C(Nc1cccnn1)N1CCC(=Cc2cccc(Oc3ccc(C(F)(F)F)cn3)c2)CC1 [PF‐04457845]
liver FAAH activity, % of control levels ([1]; 0.1 mg·kg^−1 p.o., 48 hr): 72.3%
inhibition of hepatic FAAH, mean values ([1]; 0.1 mg·kg^−1 p.o., over 24 hr): above 88.7%
ED50 [95% CI] Liver [1]: 2.0 [1.8, 2.2] μg·kg^−1
IC50 ([2]; read-out: IC50 [95% CI], pre‐incubation 0 min): 3.9 nM
IC50 ([2]; read-out: IC50 [95% CI], pre‐incubation 5 min): 2.8 nM
IC50 ([2]; read-out: IC50 [95% CI], pre‐incubation 15 min): 1.5 nM
IC50 ([2]; read-out: IC50 [95% CI], pre‐incubation 30 min): 2.7 nM
IC50 ([2]; read-out: IC50 [95% CI], pre‐incubation 45 min): 2.7 nM
IC50 ([2]; read-out: IC50 [95% CI], pre‐incubation 60 min): 2 nM
AEA ([4]; 0.003 mg·kg^−1 p.o.): 88.5 ± 7.5 % of control
OEA ([4]; 0.003 mg·kg^−1 p.o.): 97.1 ± 8.0 % of control
PEA ([4]; 0.003 mg·kg^−1 p.o.): 100.6 ± 16.4 % of control
AEA ([4]; 0.01 mg·kg^−1 p.o.): 220.2 ± 46.9 % of control
OEA ([4]; 0.01 mg·kg^−1 p.o.): 837.5 ± 115.5 % of control
PEA ([4]; 0.01 mg·kg^−1 p.o.): 984.3 ± 107.1 % of control
AEA ([4]; 0.03 mg·kg^−1 p.o.): 257.6 ± 16.9 % of control
OEA ([4]; 0.03 mg·kg^−1 p.o.): 886.1 ± 42.6 % of control
PEA ([4]; 0.03 mg·kg^−1 p.o.): 1073.1 ± 85.1 % of control
AEA ([4]; 0.1 mg·kg^−1 p.o.): 268.7 ± 10.8 % of control
OEA ([4]; 0.1 mg·kg^−1 p.o.): 933.4 ± 17.5 % of control
PEA ([4]; 0.1 mg·kg^−1 p.o.): 1080.9 ± 62.0 % of control
AEA ([4]; 0.3 mg·kg^−1 p.o.): 309.4 ± 16.6 % of control
OEA ([4]; 0.3 mg·kg^−1 p.o.): 961.4 ± 48.2 % of control
PEA ([4]; 0.3 mg·kg^−1 p.o.): 1,141.9 ± 56.3 % of control
